# FXIa inh – inhibitors of human coagulation factor XIa | P03951 | purified FXIa, Boc-Glu-Ala-Arg-AMC fluorogenic substrate | inhibition, % at 5 µM | actives 0.14% (n = 220,000);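 active = inhibition of at least 40%; inactive = inhibition below 40%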;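 also: fluorescence of freed AMC excited at 355 nm; 0% = enzyme without compound and 100% = no enzyme blank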
# FXIIa inh 1536 – blocks human coagulation factor XIIa protease activity. P00748. purified FXIIa, Boc-QGR-AMC fluorogenic substrate, 2 h. inhibition, % at 5 µM. actives 0.3% (n = 220,000); in the data active = inhibition above about 40%;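 also: 0% = enzyme with no compound and 100% = blank without enzyme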
# Thrombin inh – blocks human thrombin protease activity | alpha-thrombin, Boc-VPR-AMC fluorogenic substrate cleavage | actives 0.26% (n = 220,000) | inhibition, % at 5 µM | AID 1046;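 active = inhibition at or above 40%; inactive = inhibition below 40%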;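 also: 0% = enzyme with no compound and 100% = wells without enzyme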
#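 Material: Human alpha-thrombin protein | Buffer or medium: pH 7.5 Tris-saline with Tween 20 | Reagent: Boc-VPR-AMC substrate, 15 µM final | Schedule: Reaction at ambient temperature | Detection: AMC fluorescence at 355 nm excitation and 460 nm emission | Evaluation: Percent inhibition scaled between no-compound controls and no-enzyme blanks | Controls: no-compound enzyme wells and no-enzyme blanks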
# KLK5 inh – inhibitors of human kallikrein 5; recombinant hK5, fluorogenic AMC substrate cleavage; actives 0.59% (n = 210,000); inhibition, % at 5 µM; Q9Y337;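 active = inhibition of 40% or more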;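 also: 0% = enzyme controls without compound and 100% = no-enzyme blanks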
# Furin inhibitor – blocks human furin protease activity; P09958; purified furin, fluorogenic substrate cleavage; inhibition, % at 20 µM or 30 µM; actives 0.061% (n = 220,000); AID 463115; in the data active = inhibition above about 25%
# Target sequence (P09958 108-714 limits assumed): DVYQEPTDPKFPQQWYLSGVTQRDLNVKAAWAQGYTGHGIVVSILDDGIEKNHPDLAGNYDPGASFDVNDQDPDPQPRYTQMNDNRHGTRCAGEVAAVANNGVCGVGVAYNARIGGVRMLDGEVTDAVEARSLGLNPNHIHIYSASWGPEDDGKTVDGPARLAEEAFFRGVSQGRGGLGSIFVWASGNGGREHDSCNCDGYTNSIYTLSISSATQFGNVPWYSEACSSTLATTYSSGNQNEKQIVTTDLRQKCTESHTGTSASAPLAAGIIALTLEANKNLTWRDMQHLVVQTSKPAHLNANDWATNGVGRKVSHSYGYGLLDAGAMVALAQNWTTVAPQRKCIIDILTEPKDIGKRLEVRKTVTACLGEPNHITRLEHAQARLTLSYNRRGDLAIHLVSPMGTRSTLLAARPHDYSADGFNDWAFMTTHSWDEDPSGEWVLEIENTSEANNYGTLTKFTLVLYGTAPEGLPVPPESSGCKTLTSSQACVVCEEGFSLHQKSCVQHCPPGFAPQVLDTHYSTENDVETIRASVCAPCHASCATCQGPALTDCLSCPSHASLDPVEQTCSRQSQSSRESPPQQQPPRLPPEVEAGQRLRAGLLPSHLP
# Biofilm kill mix – mixture kills Candida albicans biofilm cells | C. albicans biofilm persisters + clotrimazole, fluorescence viability; primary screen in compound mixtures of four per well | inhibition, % at 7.6 µM | actives 0.02% (n = 120,000) | AID 1242;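 active = inhibition above 30.3% in the primary screen of four-compound pools, then above 30% when the compound was retested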;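 also: compounds exposed to preformed 24 h biofilms for 48 h; 0% = untreated biofilm control and 100% = clotrimazole plus chlorhexidine kill blank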
#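 Probe or stimulus – Clotrimazole 50 µg/mL co-treatment · System – C. albicans biofilms · Schedule – 24 h biofilm formation, then 48 h compound exposure, 37 °C · Evaluation – percent inhibition of biofilm viability · Technique – 2-h Alamar Blue fluorescence, 535/590 nm excitation/emission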
# Numbers without * were called inactive; / = not tested or not shown. Most compounds without a hit are left out; they make up all but 1.1% or so of the library.
SMILES,FXIa inh,FXIIa inh 1536,Thrombin inh,KLK5 inh,Furin inhibitor,Biofilm kill mix
CCOC(=O)N1CCN(C(=S)NC(=O)c2ccc(F)c(F)c2)CC1,-3.4,3.8,-8.4,-0.8,-33.2,24.5
Cn1cc(C(=O)NCc2cccs2)c(=O)c2cc(S(=O)(=O)N3CCCC3)ccc21,-2.2,2.7,73.9*,-6.3,-11.4,9.3
O=C(Nc1ccc(NC(=O)c2cccs2)cc1)c1ccc(Br)o1,10.5,16.1,1.8,5.3,-8.7,/
Cn1nc(C(=O)Nc2nc(-c3ccc(F)cc3)cs2)ccc1=O,104.5*,39.1,1.9,61.2*,-3.3,13.7
CCc1ccc[n+](-c2[nH]c(=O)sc2/C=N/N=C(\N)[O-])c1,42.3*,22.9,24.7,29.8,3.5,12.1
Nc1nc2ccccc2n1C(=O)c1ccccc1,-1.0,2.0,-7.0,-1.6,-28.0,12.7
Cc1nn(C)c(C)c1S(=O)(=O)N(CC(=O)Nc1ccc2c(c1)OCO2)c1ccc(C(C)C)cc1,0.0,2.3,3.4,10.5,-15.0,/
COc1ccc(-c2ccc(S(=O)(=O)n3nc(OC(=O)c4cccs4)cc3N)cc2)cc1,8.6,13.0,6.5,8.9,-15.7,19.6
O=C(CCN1CCOCC1)Nc1c(-c2ccccc2)c2cc(Br)ccc2[nH]c1=O,0.1,7.0,-0.6,-3.0,-19.2,/
COc1ccccc1NS(=O)(=O)c1ccc(O)c(C(N)=O)c1,1.1,11.2,-1.1,-10.7,-20.5,/
Nc1c(C(=O)N/N=C/c2cccnc2)oc2nc(-c3ccco3)cc(-c3ccco3)c12,-1.3,0.6,-6.5,-8.8,-8.4,6.9
O=C(CS)Nc1ccc2ccccc2c1,-1.0,3.8,-6.8,-0.8,-12.2,27.1
Cc1cc(C(=O)OCC(=O)N2CC(=O)Nc3ccccc32)c(C)n1-c1ccccc1,4.8,10.1,8.9,60.1*,-11.5,14.2
COc1ccc(N(CC(=O)Nc2cccc(N(C)S(C)(=O)=O)c2)S(=O)(=O)c2ccccc2)cc1Cl,-1.2,3.4,-4.9,/,-16.4,12.4
Cc1cc(C)c(C(N)=O)c(SCC(=O)c2ccc(Cl)cc2)n1,-6.5,3.6,-5.3,-26.6,-23.5,/
COc1ccc(N/C(=N\c2nc(C)cc(C)n2)NC(C)=O)cc1OC,1.0,12.6,50.2*,-5.2,-24.1,/
Cc1nn(CCc2nn[nH]n2)c2nc(-c3ccc(Br)cc3)cc(C(F)(F)F)c12,27.3,41.3*,8.9,31.5,2.6,10.5
CC(=O)n1nc(-c2ccc(C)cc2)nc1NCc1ccc(F)cc1,-8.8,-7.2,93.8*,-24.4,-17.4,-9.8
Cc1c(/C=N/NC(=O)c2cccs2)c2ccccc2n1Cc1ccccc1Cl,-4.6,-2.8,-5.0,-2.6,-23.6,13.2
Cc1ccc(C)c(NC(=O)/C(C#N)=C/c2cn(CC(=O)NCc3ccco3)c3ccccc23)c1,11.8,1.4,30.7,45.8*,-18.1,5.6
CC(C)C(=O)n1nc(-c2cccnc2)nc1NCc1ccc(F)cc1,3.1,0.6,99.8*,/,-9.8,9.5
Nc1nc2ccccc2n1C(=O)c1ccco1,5.0,-2.9,44.3*,41.1*,-14.5,9.4
CCOC(=O)c1c(NC(=O)CSc2ncnc3ccccc23)sc(C(C)=O)c1C,5.5,7.4,-7.5,-17.0,-8.2,18.0
COc1ccc(NC(=O)n2nc(OC(=O)c3cccs3)cc2N)cc1,18.2,19.2,46.4*,6.6,-22.8,18.7
COc1ccccc1NC(=O)C1CCCCN1S(=O)(=O)c1ccc(F)cc1 (centres undefined),-3.2,11.1,0.2,-2.5,-7.0,/
SMILES,FXIa inh,FXIIa inh 1536,Thrombin inh,KLK5 inh,Furin inhibitor,Biofilm kill mix
O=C(Cc1nnc(NC(=O)c2ccccc2)s1)N/N=C/c1ccco1,3.1,5.8,-12.0,5.6,-17.5,-8.8
Fc1cc(F)c2nc(N3CCCC3)sc2c1,32.0,102.6*,0.9,36.0,2.1,21.4
CC(=O)c1ccc(N2C(=O)C3C(C2=O)C(C(=O)c2ccc(Cl)cc2)N2CCCC32)cc1 (centres undefined),12.4,7.8,8.6,41.6*,-22.1,/
CCOC(=O)C(CC)(CCC(=O)OC)c1csc(Nc2ccccc2O)n1 (centres undefined),21.3,21.0,65.9*,18.6,-7.3,8.1
Cc1nn(-c2ccccc2)c(C)c1/C=N/NC(=O)CSc1nnc(SCc2ccc(Cl)cc2)s1,1.1,5.2,-6.8,0.1,-19.6,23.6
Cc1cccc(NC(=O)CSCc2c(C)noc2C)c1C,34.6,56.1*,0.2,7.9,-26.6,/
CN(C)S(=O)(=O)c1cccc(NC(=O)CCc2c[nH]c3ccccc23)c1,-3.0,3.5,-2.7,-4.3,-19.1,20.2
Cc1ccccc1-n1ncc2c(SCC(=O)N3c4ccccc4CC3C)ncnc21 (centres undefined),19.6,26.0,40.7*,31.7,-17.1,/
CCC(=O)N1CCc2cc(S(=O)(=O)CCC(=O)NCc3ccc4c(c3)OCO4)ccc21,14.6,14.7,2.2,40.7*,-9.6,/
Cc1c(NS(=O)(=O)c2ccc(Cl)c(C(=O)OCC(=O)NCc3ccco3)c2)c(=O)n(-c2ccccc2)n1C,18.5,17.4,45.8*,24.1,-5.6,8.3
CCc1cc(SC#N)ccc1N,0.6,4.2,-6.2,1.4,-24.0,11.4
COc1cc(C(=O)Nc2c(C)cc(C)cc2C)c(Br)c(OC)c1OC,-2.1,5.9,-0.1,-0.6,-11.9,2.9
Cc1cc(=O)n2[nH]cnc2n1,18.1,24.4,9.3,41.5*,-18.1,6.6
O=C(c1cc2ccc([N+](=O)[O-])cc2oc1=O)N1CCOCC1,1.0,12.9,-2.4,11.7,-29.3,7.3
COc1ccc(N(CC(=O)N2CCN(c3ccc(Cl)cc3)CC2)S(=O)(=O)c2c(C)n[nH]c2C)cc1,3.5,8.3,-1.7,-0.2,-40.3,8.2
COc1cccc(/C(=N/O)C2CC2c2ccc(Cl)cc2)c1 (centres undefined),-1.3,6.8,-8.9,0.5,-4.1,16.9
COc1ccccc1NS(=O)(=O)c1ccc(O)c(C(=O)OCC(=O)c2ccc(Cl)cc2Cl)c1,49.2*,31.7,28.9,32.3,2.4,8.5
CC(C(=O)Oc1ccc2c(c1)OCO2)N1C(=O)c2ccccc2C1=O (centres undefined),31.5,56.8*,0.1,6.2,-18.9,/
Cc1ccc2nc(C3CCCN3Cc3nc(CCC(C)C)no3)[nH]c2c1 (centres undefined),-3.2,6.9,-3.5,/,-29.7,11.8
CCOC(=O)c1ccc(NC(=O)NC2CCN(CC(=O)NCc3ccc4c(c3)OCO4)CC2)cc1,9.8,13.7,43.3*,30.2,-27.7,/
CCOC(=O)c1cc(CC)sc1NC(=O)COC(=O)c1cc[n+]([O-])cc1,-3.3,/,-1.2,2.5,-29.4,19.1
COc1ccc(CCN2C(=O)CSC2=Nc2ccc(C)cc2C)cc1OC,2.1,11.0,0.7,0.5,-16.1,21.2
CCN(Cc1ccccc1)c1ccc(/C=N/NC(=O)c2cccc(S(=O)(=O)N3CCOCC3)c2)cc1,12.1,19.8,19.6,56.4*,2.0,7.1
